# Experimental data as given in PubChem BioAssay.
# Unmarked numbers belong to inactive results. Results filed as inconclusive are left out. Activity calls are given as the source filed them.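 How the source made its calls, unless noted: active means inhibition over a set limit, the all-compound mean plus 3 SD, in both replicate runs; inconclusive means over that limit in just one replicate run; inactive means at or under that limit in both runs.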
# What was measured:
# [1] = S. cerevisiae growth inhibition in permissive medium (OD615), pilot counter-assay for S. cerevisiae lifespan shortening project, permissive growth control (AID 705;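 active means growth inhibition above 25% in both replicates, a cutoff set 3 SD above the mean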); details: OD615, 24 h, at 10 µM, active compounds read high
# Method in brief: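 System – S. cerevisiae with engineered DeaD lifespan system · Buffer or medium – SC raffinose/galactose permissive medium · Schedule – cells pre-grown 4 h, then 24 h compound exposure, 30 °C humidified · Technique – culture turbidity as optical density at 615 nm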
# [2] = S. cerevisiae growth inhibition in restrictive medium, OD615, pilot screen, restrictive growth control, yeast lifespan reduction project (AID 706;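 active means growth inhibition above a set limit, 3 SD over mean compound inhibition, in both replicates, cut at about 43% in these data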;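 further: modified DeaD lifespan yeast strain shifted to restrictive glucose medium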); details: OD615, 48 h, at 10 µM, active compounds read high
# Method in brief: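 Material: engineered S. cerevisiae DeaD strain / Medium: glucose-based CSMM-D restrictive medium / Compound: single dose of 10 µM compound final, 0.25% DMSO / Timing: 4 h pre-incubation, 48 h exposure at 30 °C / Technique: OD615 absorbance reading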
# [3] = doxorubicin toxicity protection in MRP-1 cells – H69AR cells, CellTiter-Glo, duplicate, MRP-1 activator project, pilot screen (AID 807;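 active means viability increase at or above a cutoff of the median across tested compounds plus 3 SD, cut at about 8.5% in these data, passing the limit was not always enough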;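 further: compound pretreatment 18-22 h then 72 h combined with doxorubicin; 0% = doxorubicin alone and 100% = vehicle without doxorubicin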); details: H69AR viability with doxorubicin, CellTiter-Glo luminescence; at 10 µM; active compounds read high
# [4] = viability of HCT116 without oncogenic beta-catenin – human colon tumor cells, pilot screen (AID 823;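 active means cell viability at or below a set limit in both duplicate runs, the limit being the all-compound median minus 4 SD, cut at about 23% in these data, passing the limit was not always enough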;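 further: 0% = wells killed by 20 µM Hyamine and 100% = untreated DMSO cell wells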); details: HCT116 beta-catenin knockout viability, CellTiter-Glo, 60 h; at 10 µM; active compounds read low
# [5] = viability of PTEN-null HCT116 cells – cell-based, HCT116 clonal line, CellTiter-Glo, pilot screen (AID 824;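 active means viability at or below 27.92% in each of two runs, the all-compound median minus 4 SD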;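 further: 0% = 20 µM Hyamine control and 100% = vehicle cell control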); details: HCT116 PTEN-deleted viability, 60 h, at 10 µM, active compounds read low
# [6] = RAM pathway blockade in budding yeast – dse1pr::URA3 reporter, 5-FOA selection, pilot screen (AID 869);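 further: 0% = DMSO wells with no growth and 100% = 10 µM 1-NA-PP1 with full growth; RAM network block rescues cells from 5-FOA so hits raise OD615 growth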; details: S. cerevisiae dse1pr::URA3 5-FOA growth, OD615, 2 d; at 10 µM; active compounds read high; strain carries analog-sensitive mutant Cbk1 kinase
# [7] = RAM signaling pathway blockade in yeast – S. cerevisiae, Pdr1DBD-CYC8 efflux-inhibited sensitized strain, primary screen (AID 1298;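 active means RAM network inhibition above 8.4% in each of two replicates, 3 SD over the compound average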;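 further: 0% = DMSO untreated cells without growth and 100% = 10 µM 1-NA-PP1 full growth; higher means more yeast growth rescued from 5-FOA killing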); details: S. cerevisiae cbk1-as DSE1-URA3 strain, 5-FOA growth OD615, 2 d; at 50 µM; active compounds read high
Structure (SMILES),growth inhibition [1] [%],growth inhibition [2] [%],viability increase [3] [%],viability [4],viability [5],inhibition [6],RAM network inhibition [7] [%]
CSc1cccc(NC(=O)CN2C(=O)c3ccccc3S2(=O)=O)c1,-2.94,3.68,-0.41,106%,101%,0.095%,0.05
Cc1cc2oc(C(=O)NCc3ccncc3)c(C)c2cc1C,-3.59,10.7,0.54,96.4%,89.6%,0.7%,-0.89
Cc1cc(C)nc(-n2nc(C)cc2NC(=O)CN2CCC(C)CC2)n1,-0.83,21.6,-5.27,75.3%,85.5%,1.01%,2.91
COCCN1C(=O)c2ccccc2C(C(=O)N2CCN(c3ccccn3)CC2)C1c1ccc(F)cc1 (configuration not stated),1.72,-22.7,-4.12,92.2%,90.4%,0.335%,8.63
Brc1ccc2c(c1)c1nc3ccccc3nc1n2CCN1CCOCC1,-11,-0.14,-5.95,56%,59.4%,4.42%,5.58
COCC(C)NC(=O)c1cc(-c2ccc(O)cc2)on1 (configuration not stated),-1.88,4.68,-3.12,105%,100%,2.48%,0.94
CC(C)c1ccc(NC(=O)c2cnn(-c3ccccc3)c2NC(=O)c2ccco2)cc1,-2.46,0.43,-4.1,89.7%,85.6%,1.9%,5.45
COc1ccc(CCN2CC(C#N)=C3c4cc(OC)c(OC)cc4CCN3C2)cc1OC,-2.16,3.84,-4.7,99.5%,95.4%,-0.455%,-0.37
COc1ccccc1N1CCN(C(=O)CCc2ccc(S(=O)(=O)NC(C)C)cc2)CC1,-12.7,-19.8,-2.97,97.6%,102%,0.85%,4.61
O=C(COC(=O)c1ccc(S(=O)(=O)N2CCOCC2)cc1)NC1CCCCCC1,-5.28,-3.04,0.74,101%,105%,1.42%,3.1
CCOC(=O)c1sc(N)nc1-c1ccccc1,-5.04,1.07,-2.29,101%,94.5%,2.48%,-2.06
Cc1cc(NC(=O)CN2CCCCC2C)nc2c1c(=O)oc1ccccc12 (configuration not stated),4.45,-0.735,-0.4,102%,95.9%,1.36%,0.77
Cc1cc(NCc2ccco2)nc2cc(O)ccc12,-11.9,-28.8,-5.57,92.7%,93.4%,1.35%,1.95
Cc1ccc(NC(=O)c2c(O)c3ccccc3n(C)c2=O)nc1,-3.92,9.36,-5.52,75.3%,70.2%,0.36%,-1.46
CCOc1ccc(C(=O)NCc2ccncc2)cc1OCC,8.96,7.73,-0.92,92.9%,90%,2.33%,0.83
CCc1cc(C(=O)COc2ccccc2F)c(O)cc1O,-11.9,11.9,-2.43,96.1%,99.5%,-0.155%,-0.21
COC(=O)CN(c1ccc(C(C)C)cc1)S(=O)(=O)c1c(C)[nH]c(=O)[nH]c1=O,-0.6,11.3,-2.38,88.8%,94.6%,2.21%,2.71
Cc1nc2ccc(S(=O)(=O)NC(C(=O)N3CCCCCC3)C(C)C)cc2s1 (configuration not stated),-11.3,-4.58,-1.12,97.5%,87.8%,2.01%,2.77

Structure (SMILES),growth inhibition [1] [%],growth inhibition [2] [%],viability increase [3] [%],viability [4],viability [5],inhibition [6],RAM network inhibition [7] [%]
CCCCC(CC)CNC(=O)c1[nH]c(C)c(C(C)=O)c1C (configuration not stated),9.77,-2.26,-1.78,41.7%,63.8%,1.91%,1.29
Cn1c(Cn2c(=O)sc3ccccc32)nnc1SCC(=O)N1CCc2ccccc21,-8.97,-4.5,-1.09,86.1%,92.6%,2.98%,2.79
Cc1ccc(C2=CC(c3ccc(N(C)C)cc3)n3nnnc3N2)cc1 (configuration not stated),-10.6,7.92,-4.61,84%,77.3%,2.63%,-0.47
Cn1c2ccc(Cl)cc2c2nc3ccccc3nc21,-12.8,-4,-5.07,74.7%,76.6%,7.62% (active),12.6
COc1ccccc1N1CCN(CCCC(=O)c2ccc(F)cc2)CC1,-11.5,1.04,-0.78,80.6%,88.9%,2.29%,-0.89
O=C(CCNS(=O)(=O)c1cccc2nsnc12)NC1CCN(Cc2ccccc2)CC1,-3.28,-9.7,-2.01,87%,89%,-0.175%,5.02
CCCCCSc1nc2c(c(=O)[nH]c(=O)n2C)n1C,-12.6,-5.52,-2.27,90.3%,79.6%,2.1%,0.68
Cc1csc2nc(CNC(=O)C3CCCCC3)cn12,-16.4,-13.2,-3.04,105%,97.2%,0.93%,0.53
CC(=O)CCc1c(C)c2cccc(C)c2[nH]c1=O,1.6,1.5,-3.1,93.4%,96.5%,2.75%,3.81
COc1ccc(C2C(C(=O)N3CCCCC3)c3ccccc3C(=O)N2C)cc1 (configuration not stated),-2.93,-8.27,-2.9,92.3%,91.2%,0.375%,2.69
O=C1c2oc3ccc(F)cc3c(=O)c2C(c2ccc(F)cc2)N1CCCN1CCOCC1 (configuration not stated),-1.14,6.59,0.11,106%,97.5%,1.92%,-0.47
O=C(Nc1ccc2ccccc2c1)c1cccnc1,-3.92,2.79,-3.85,93.2%,81.5%,1.27%,4.91
C=C(Br)Cn1c(CC(C)C)nc2ccccc21,13.3,-14.3,-4.96,85.1%,83.7%,0.265%,4.37
CCCc1ccc(-c2ccc(C(=O)O)cc2)nc1,8.77,5.22,-3.24,101%,95.9%,-0.425%,-2.78
Cn1c(C(=O)NCc2ccccn2)cc2c(=O)n(C)c3ccccc3c21,-1.81,0.035,-4.13,103%,89.5%,0.965%,-0.15
CCOC(=O)C1CCCN(C(=O)c2cn(CC(C)C)c(=O)c3cc(OC)c(OC)cc23)C1 (configuration not stated),-8.41,-15.7,-3.43,97%,95%,0.555%,0.93
CN(Cc1ccccc1)C(=O)c1ccc2c(c1)OCCO2,-14.5,-4.09,-0.29,89.5%,94.6%,1.48%,3.49
O=C(Nc1nc2ccccc2n1CCOc1ccc(Cl)cc1)c1ccco1,0.61,-2.21,-3.5,11.8% (active),16.8% (active),0.745%,4.7
